Measurements from ChEMBL document CHEMBL4308828, “Fragment Based Optimization of Metabotropic Glutamate Receptor 2 (mGluR2) Positive Allosteric Modulators in the Absence of Structural Information” (J Med Chem, 2018).
Values after ≈ are worked out from the molar mass of the structure shown.

Experiments:
[1] = Intrinsic clearance in Wistar rat liver microsomes at 2.5 uM; format: ADME, Microsome
Outline: (§1)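 Liver microsomes (0.5 mg/mL) of human, Wistar rat or NMRI mouse; compound 2.5 μM initial, incubated for various times. Intrinsic clearance (mL/min·g liver) taken as rate of compound consumption under first-order conditions, Clint = Vmax/KM or V/S when S ≪ KM.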

[2] = Kinetic aqueous solubility of the compound in pH 7.4 solution; format: physicochemical; conditions: aqueous pH 7.4 solution, read-out: Kinetic_solubility
[3] = test system: Mus musculus; test: Antipsychotic activity in ip dosed ddY mouse assessed as inhibition of PCP-induced hyperlocomotion pretreated followed by PCP addition measured after 60 mins by passive infrared sensor method; format: functional
Outline: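 Male ddY mice, 6 weeks old, acclimated 60 min in test cage, dosed i.p., then immediately PCP 2.5 mg/kg s.c.; locomotor activity recorded 60 min by passive infrared sensor system; ED50 reported.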

[4] = Intrinsic clearance in human liver microsomes at 2.5 uM; format: ADME, Microsome; outline: as §1
[5] = Plasma concentration in mouse at 30 mg/kg, po; format: ADME, organism-based; conditions: in vivo
Outline: (§2)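 Mice dosed orally at 30 mg/kg; plasma, brain and unbound plasma concentrations measured.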

[6] = molecular target: T1, Nuclear receptor subfamily 1 group I member 2 (Homo sapiens, UniProt O75469); test: Activation of PXR (unknown origin) assessed as CYP induction; format: ADME
T1 sequence (O75469 whole entry): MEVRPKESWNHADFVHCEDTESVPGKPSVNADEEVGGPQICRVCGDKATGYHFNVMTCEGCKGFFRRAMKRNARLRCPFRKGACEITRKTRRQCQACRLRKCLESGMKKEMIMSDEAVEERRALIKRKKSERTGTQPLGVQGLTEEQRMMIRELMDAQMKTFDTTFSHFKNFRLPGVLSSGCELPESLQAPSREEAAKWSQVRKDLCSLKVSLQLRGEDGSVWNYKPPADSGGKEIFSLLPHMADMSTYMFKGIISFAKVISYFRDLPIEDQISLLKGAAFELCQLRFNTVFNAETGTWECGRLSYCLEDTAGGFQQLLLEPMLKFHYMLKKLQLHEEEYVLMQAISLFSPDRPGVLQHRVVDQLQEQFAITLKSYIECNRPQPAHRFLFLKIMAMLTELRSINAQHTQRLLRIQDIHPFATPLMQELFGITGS

[7] = molecular target: Metabotropic glutamate receptor 2 (Homo sapiens, UniProt Q14416); test: Positive allosteric modulation of human mGluR2 expressed in human Chem1 cells assessed as increase in glutamate-induced intracellular calcium influx preincubated for 30 mins followed by glutamate addition by calcium-5 dye based fluorometric assay; format: functional, cell-based
Outline: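 Chem-1 cells stably expressing human mGlu2, 30000 cells/well, overnight at 37 °C. Loaded with Calcium 5 dye (30 min, 37 °C) in buffer with GPT/pyruvate, washed, then compound or vehicle 30 min at 37 °C. Glutamate at EC5-EC20 added after 20 s baseline; fluorescence 485/525 nm read 40 s. ΔF/F from multiple wells; sigmoid fits give EC50, three independent experiments. Final DMSO 1%.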

[8] = species: Homo sapiens; test: Binding affinity to sodium channel site 2 (unknown origin) at 10 uM relative to control
[9] = Intrinsic clearance in NMRI mouse liver microsomes at 2.5 uM; format: ADME, Microsome; outline: as §1
[10] = Lipophilicity, log D of the compound at pH 7.4; format: physicochemical; conditions: buffer
[11] = molecular target: T2, Androgen receptor (Homo sapiens) (UniProt P10275); test: Binding affinity to AR (unknown origin) at 10 uM relative to control
T2 sequence (whole entry): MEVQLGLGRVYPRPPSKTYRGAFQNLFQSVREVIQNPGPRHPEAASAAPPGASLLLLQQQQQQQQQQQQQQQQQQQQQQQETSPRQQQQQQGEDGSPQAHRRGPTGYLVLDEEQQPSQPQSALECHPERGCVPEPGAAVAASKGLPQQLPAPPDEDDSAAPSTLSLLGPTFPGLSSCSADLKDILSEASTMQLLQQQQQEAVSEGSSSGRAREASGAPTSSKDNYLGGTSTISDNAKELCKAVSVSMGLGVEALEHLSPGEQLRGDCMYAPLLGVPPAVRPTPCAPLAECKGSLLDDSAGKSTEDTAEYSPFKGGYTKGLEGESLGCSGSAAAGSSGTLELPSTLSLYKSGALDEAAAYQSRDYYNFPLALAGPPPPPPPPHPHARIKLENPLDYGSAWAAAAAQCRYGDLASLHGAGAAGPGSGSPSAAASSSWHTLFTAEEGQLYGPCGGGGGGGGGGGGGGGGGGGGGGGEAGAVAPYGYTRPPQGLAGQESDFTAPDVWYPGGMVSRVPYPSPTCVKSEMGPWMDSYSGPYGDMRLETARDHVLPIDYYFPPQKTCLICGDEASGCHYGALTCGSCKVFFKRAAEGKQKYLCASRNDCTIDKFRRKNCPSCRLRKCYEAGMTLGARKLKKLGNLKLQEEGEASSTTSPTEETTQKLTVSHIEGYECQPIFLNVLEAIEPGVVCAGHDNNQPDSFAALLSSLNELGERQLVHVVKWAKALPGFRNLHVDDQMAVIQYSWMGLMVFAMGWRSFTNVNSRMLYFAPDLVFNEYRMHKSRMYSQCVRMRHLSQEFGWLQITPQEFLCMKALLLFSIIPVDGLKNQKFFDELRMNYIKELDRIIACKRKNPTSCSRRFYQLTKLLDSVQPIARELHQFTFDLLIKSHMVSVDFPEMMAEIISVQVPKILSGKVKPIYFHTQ

[12] = Drug uptake in mouse brain at 30 mg/kg, po; format: ADME, organism-based; conditions: in vivo, read-out: Drug uptake; outline: as §2
[13] = molecular target: T3, Cytochrome P450 1A2 (Homo sapiens, UniProt P05177); test: Inhibition of CYP1A2 (unknown origin); format: ADME
T3 sequence (P05177 whole entry): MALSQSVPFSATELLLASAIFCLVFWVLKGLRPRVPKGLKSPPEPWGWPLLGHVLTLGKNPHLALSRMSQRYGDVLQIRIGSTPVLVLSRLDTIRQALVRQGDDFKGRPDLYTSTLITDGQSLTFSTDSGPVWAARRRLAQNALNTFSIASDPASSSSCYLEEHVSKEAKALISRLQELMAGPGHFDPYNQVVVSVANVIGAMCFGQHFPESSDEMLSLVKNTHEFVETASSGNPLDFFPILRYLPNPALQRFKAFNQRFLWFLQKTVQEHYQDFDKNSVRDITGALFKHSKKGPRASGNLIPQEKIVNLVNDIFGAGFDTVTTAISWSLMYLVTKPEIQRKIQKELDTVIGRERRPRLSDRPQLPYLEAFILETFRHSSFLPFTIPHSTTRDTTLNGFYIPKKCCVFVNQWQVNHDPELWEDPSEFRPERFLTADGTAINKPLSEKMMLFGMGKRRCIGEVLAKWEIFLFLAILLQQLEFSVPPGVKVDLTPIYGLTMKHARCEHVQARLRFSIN

[14] = Unbound plasma concentration in mouse at 30 mg/kg, po; format: ADME, organism-based; conditions: in vivo; outline: as §2
[15] = molecular target: Cytochrome P450 2D6 (Homo sapiens, UniProt P10635); test: Inhibition of CYP2D6 (unknown origin); format: ADME
[16] = molecular target: Cytochrome P450 3A4 (Homo sapiens, UniProt P08684); test: Inhibition of CYP3A4 (unknown origin); format: ADME
[17] = molecular target: Cytochrome P450 2C9 (Homo sapiens, UniProt P11712); test: Inhibition of CYP2C9 (unknown origin); format: ADME
[18] = Protein binding in mouse plasma; format: ADME, cell-free; conditions: read-out: PPB (converted)
[19] = Protein binding in rat plasma; format: ADME, cell-free; conditions: read-out: PPB (converted)
[20] = test system: Mus musculus; test: Inhibition of DOI-induced head twitches in ip dosed ddY mouse pretreated for 20 mins followed by DOI addition measured after 8 mins; format: functional
Outline: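 Male ddY mice, 6 weeks old, dosed i.p. 20 min before DOI 0.75 mg/kg s.c.; head twitches counted in transparent cylinder from 10 to 18 min after DOI.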

Cytochrome P450 2C9, sequence (P11712 whole entry): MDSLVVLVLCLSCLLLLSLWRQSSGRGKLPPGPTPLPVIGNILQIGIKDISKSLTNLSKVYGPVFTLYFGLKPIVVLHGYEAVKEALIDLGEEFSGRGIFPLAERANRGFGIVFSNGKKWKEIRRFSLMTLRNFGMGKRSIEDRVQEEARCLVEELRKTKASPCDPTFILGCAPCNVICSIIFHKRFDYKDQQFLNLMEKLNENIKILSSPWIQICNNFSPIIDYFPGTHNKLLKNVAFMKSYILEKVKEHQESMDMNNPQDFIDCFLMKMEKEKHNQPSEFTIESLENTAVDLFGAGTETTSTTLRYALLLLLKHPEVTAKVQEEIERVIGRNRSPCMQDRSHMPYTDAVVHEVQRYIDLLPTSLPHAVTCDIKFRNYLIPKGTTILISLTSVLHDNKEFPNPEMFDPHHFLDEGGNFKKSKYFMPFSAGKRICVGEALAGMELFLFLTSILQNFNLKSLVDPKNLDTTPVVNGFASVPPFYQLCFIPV
Cytochrome P450 2D6, sequence (P10635 whole entry): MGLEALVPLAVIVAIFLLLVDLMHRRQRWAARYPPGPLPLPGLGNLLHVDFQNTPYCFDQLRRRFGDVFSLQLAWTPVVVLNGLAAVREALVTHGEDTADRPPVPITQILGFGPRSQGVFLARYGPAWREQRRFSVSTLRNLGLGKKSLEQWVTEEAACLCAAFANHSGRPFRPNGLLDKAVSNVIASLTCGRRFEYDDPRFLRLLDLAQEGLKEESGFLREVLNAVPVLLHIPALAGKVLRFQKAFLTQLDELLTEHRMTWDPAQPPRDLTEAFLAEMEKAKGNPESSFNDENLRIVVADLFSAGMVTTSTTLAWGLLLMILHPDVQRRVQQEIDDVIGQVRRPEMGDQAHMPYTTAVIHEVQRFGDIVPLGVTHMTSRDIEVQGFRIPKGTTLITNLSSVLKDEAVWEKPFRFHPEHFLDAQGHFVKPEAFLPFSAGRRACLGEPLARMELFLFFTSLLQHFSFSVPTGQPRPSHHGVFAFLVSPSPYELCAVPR
Metabotropic glutamate receptor 2, sequence (Q14416 whole entry): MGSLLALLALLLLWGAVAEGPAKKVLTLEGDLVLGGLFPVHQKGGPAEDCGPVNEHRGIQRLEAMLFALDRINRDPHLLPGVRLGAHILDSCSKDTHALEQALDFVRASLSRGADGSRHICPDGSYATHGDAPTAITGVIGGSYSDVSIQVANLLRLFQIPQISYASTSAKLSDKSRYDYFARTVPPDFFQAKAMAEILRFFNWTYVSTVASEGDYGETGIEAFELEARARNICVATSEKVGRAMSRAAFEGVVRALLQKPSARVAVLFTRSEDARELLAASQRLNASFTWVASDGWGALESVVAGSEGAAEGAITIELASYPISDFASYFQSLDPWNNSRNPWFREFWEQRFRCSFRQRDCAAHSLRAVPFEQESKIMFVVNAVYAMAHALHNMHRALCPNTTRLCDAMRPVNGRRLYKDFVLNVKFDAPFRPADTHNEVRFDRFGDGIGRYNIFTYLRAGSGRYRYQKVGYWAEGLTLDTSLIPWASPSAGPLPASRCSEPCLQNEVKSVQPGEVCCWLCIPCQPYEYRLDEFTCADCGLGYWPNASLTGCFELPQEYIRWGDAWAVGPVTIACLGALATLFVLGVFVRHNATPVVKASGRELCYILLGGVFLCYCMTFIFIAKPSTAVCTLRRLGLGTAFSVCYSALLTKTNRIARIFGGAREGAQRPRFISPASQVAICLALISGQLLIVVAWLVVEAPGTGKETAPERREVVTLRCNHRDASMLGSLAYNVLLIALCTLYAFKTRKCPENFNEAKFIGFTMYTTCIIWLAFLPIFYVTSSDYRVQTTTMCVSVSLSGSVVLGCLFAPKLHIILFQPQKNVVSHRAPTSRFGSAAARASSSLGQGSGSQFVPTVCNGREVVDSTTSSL
Cytochrome P450 3A4, sequence (P08684 whole entry): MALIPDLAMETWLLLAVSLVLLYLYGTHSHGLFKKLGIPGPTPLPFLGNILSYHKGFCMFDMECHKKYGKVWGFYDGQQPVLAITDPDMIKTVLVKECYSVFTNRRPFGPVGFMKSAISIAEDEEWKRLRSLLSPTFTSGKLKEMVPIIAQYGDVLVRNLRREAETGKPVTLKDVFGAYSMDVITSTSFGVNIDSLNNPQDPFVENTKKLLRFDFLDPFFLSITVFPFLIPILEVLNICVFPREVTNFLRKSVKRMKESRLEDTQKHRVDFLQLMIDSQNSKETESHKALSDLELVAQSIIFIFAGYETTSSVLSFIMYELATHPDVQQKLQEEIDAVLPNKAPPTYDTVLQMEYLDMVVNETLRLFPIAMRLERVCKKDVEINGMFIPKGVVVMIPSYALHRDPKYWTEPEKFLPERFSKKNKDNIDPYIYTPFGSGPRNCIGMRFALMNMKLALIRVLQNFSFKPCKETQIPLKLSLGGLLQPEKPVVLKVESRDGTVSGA

Row | Intrinsic clearance [1] [mL/min/g] | solubility kinetic [2] [µg/mL] | Intrinsic clearance [4] [mL/min/g] | concentration [5] [nM] | MEC [6] [µM] | EC50 [7] [µM] | Activity [8] [%] | Intrinsic clearance [9] [mL/min/g] | logD [10] | Activity [11] [%] | concentration [12] [nM] | IC50 [13] [µM] | Cp(f) [14] [nM] | IC50 [15] [µM] | IC50 [16] [µM] | IC50 [17] [µM] | fraction unbound [18] | fraction unbound [19] | Structure (SMILES) | ED50 [3] [mg/kg] | ED50 [20] [mg/kg]
1 | 0.8 | 3 (≈ 8.86 µM) | 0.01 | 2000 | 7.7 | 0.05 | 50 | 3.4 | 5.48 | 77 | 1400 | > 10 | 15 | > 10 | > 10 | 6.6 | 0.008 | 0.006 | Fc1cc(Cl)ccc1-c1ccc(Cn2nnc3ccccc32)cn1 | > 100 | 
2 | 0.3 | 409 (≈ 1700 µM) | 0.3 | 12100 | 7 | 0.148 |  | 1.4 | 3.08 |  | 13100 | > 10 | 1750 | > 10 | > 10 | > 10 | 0.145 | 0.1 | FC(F)(F)c1cccc2c1nnn2CC1CC1 | 57.6 | 29.7
